Test results: ChEMBL document CHEMBL1145835, “Novel potent 5-HT(1F) receptor agonists: structure-activity studies of a series of substituted N-[3-(1-methyl-4-piperidinyl)-1H-pyrrolo[3,2-b]pyridin-5-yl]amides” (J Med Chem, 2003)

Columns and labels:
[1] = target: 5-hydroxytryptamine receptor 1D (Homo sapiens, UniProt P28221); test: In vitro binding affinity by radioligand binding assay using cell line expressing human 5-hydroxytryptamine 1D receptor
Outline: (§1)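 Ki (nM) from radioligand binding on cell lines each expressing one human serotonin receptor subtype. Values are means of at least three determinations with SEM. ND: Ki not determined, when a 10⁻⁷ M test ligand gave <50% displacement of radioligand.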

[2] = target: T1, 5-hydroxytryptamine receptor 1F (Homo sapiens) (UniProt P30939); test: Maximum stimulation of [35S]GTP-gamma-S, binding expressed relative to the maximal effect of 5-hydroxytryptamine […]; format: functional
T1 sequence (whole entry): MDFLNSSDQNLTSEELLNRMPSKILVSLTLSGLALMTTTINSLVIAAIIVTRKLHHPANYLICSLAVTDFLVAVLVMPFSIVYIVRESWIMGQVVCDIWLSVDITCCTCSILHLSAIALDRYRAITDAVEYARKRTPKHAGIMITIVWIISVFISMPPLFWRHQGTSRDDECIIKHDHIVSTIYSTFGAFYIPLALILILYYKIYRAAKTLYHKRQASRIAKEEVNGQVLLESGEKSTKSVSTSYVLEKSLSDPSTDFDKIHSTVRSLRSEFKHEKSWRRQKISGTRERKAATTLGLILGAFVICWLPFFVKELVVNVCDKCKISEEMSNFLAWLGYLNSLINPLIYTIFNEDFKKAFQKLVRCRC

[3] = target: 5-hydroxytryptamine receptor 1B (Homo sapiens, UniProt P28222); test: In vitro binding affinity by radioligand binding assay using cell line expressing human 5-hydroxytryptamine 1B receptor
Outline: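 Ki (nM) from radioligand binding on cell lines each expressing one human serotonin receptor subtype. Values are means of at least three determinations with SEM.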

Oryctolagus cuniculus [4] = organism: Oryctolagus cuniculus; test: In vitro contractile response in rabbit saphenous vein; format: functional
Outline: (§2)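 Rabbit saphenous vein rings. Maximal contraction is expressed as % of the contraction induced by KCl (67 mM), with the concentration giving the maximal response recorded. Means (SEM) of three to seven determinations.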

Oryctolagus cuniculus [5] = organism: Oryctolagus cuniculus; test: In vitro concentration of maximum contractile response in rabbit saphenous vein; format: functional; outline: as §2
Cavia porcellus [6] = test: In vivo efficacy in neurogenic plasma protein extravasation screen using guinea pig neurogenic PPE assay (1 ng/kg, po) at 1 hr postdose; format: functional
Outline: (§3)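 Guinea pig neurogenic dural PPE screen. Single oral dose of 1 ng/kg, then unilateral trigeminal ganglion stimulation with Evan's blue-labelled plasma protein leakage. Read-out is the fluorescence ratio of stimulated to unstimulated dura at 1 h or 24 h postdose. A ratio near 1 means full efficacy; near 1.8 means ineffective.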

[7] = target: T2, 5-hydroxytryptamine receptor 1A (Homo sapiens, UniProt P08908); test: In vitro binding affinity by radioligand binding assay using cell line expressing human 5-hydroxytryptamine 1A receptor; outline: as §1
T2 sequence (P08908 whole entry): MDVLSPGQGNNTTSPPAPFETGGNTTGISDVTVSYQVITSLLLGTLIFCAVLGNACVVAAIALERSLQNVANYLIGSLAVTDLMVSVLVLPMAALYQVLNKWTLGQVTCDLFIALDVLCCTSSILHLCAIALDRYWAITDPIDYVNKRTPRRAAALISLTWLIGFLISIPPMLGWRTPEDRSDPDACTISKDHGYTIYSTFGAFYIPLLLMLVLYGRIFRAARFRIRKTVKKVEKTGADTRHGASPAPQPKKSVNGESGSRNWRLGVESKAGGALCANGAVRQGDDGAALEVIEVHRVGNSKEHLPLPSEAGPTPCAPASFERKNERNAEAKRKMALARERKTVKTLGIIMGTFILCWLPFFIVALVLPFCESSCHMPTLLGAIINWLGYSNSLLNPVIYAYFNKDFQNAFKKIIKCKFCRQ

[8] = target: T3, 5-hydroxytryptamine receptor 1F (Homo sapiens, UniProt P30939); test: In vitro binding affinity was determined by radioligand binding assay using cell line expressing human 5-hydroxytryptamine 1F receptor; outline: as §1
T3 sequence (P30939 whole entry): T1 sequence (whole entry)

[9] = target: T3, 5-hydroxytryptamine receptor 1F; test: In vitro effective concentration for stimulation of [35S]GTP-gamma-S, binding in mouse LM(tk-)cells expressing the human 5-HT1F receptor; format: functional
Cavia porcellus [10] = test: In vivo efficacy in neurogenic plasma protein extravasation screen using guinea pig neurogenic PPE assay (1 ng/kg, po) at 24 hr postdose; format: functional; outline: as §3
[11] = target: T3, 5-hydroxytryptamine receptor 1F; test: In vitro effective concentration for stimulation of [35S]GTP-gamma-S, binding in mouse LM(tk-)cells expressing the human 5-hydroxytryptamine 1F receptor; format: functional
[12] = target: T4, 5-hydroxytryptamine receptor 2C (Homo sapiens, UniProt P28335); test: In vitro binding affinity by radioligand binding assay using cell line expressing human 5-hydroxytryptamine 2C receptor
T4 sequence (P28335 whole entry): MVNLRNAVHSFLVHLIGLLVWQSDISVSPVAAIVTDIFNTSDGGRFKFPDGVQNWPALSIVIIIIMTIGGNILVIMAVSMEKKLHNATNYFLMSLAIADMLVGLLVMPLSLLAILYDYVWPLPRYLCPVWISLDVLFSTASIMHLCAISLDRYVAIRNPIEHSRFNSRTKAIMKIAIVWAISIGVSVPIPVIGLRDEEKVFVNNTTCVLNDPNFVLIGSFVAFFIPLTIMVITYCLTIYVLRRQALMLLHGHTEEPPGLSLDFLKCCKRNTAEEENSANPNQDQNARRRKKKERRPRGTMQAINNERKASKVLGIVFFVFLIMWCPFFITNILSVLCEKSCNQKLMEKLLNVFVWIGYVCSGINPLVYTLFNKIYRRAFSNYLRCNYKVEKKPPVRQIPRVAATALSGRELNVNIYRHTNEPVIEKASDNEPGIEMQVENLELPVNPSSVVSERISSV

[13] = target: 5-hydroxytryptamine receptor 6 (Homo sapiens, UniProt P50406); test: In vitro binding affinity by radioligand binding assay using cell line expressing human 5-hydroxytryptamine 6 receptor
[14] = target: 5-hydroxytryptamine receptor 4 (Homo sapiens, UniProt Q13639); test: In vitro binding affinity by radioligand binding assay using cell line expressing human 5-hydroxytryptamine 4 receptor
[15] = target: 5-hydroxytryptamine receptor 2B (Homo sapiens, UniProt P41595); test: In vitro binding affinity by radioligand binding assay using cell line expressing human 5-hydroxytryptamine 2B receptor
[16] = target: 5-hydroxytryptamine receptor 1E (Homo sapiens, UniProt P28566); test: In vitro binding affinity by radioligand binding assay using cell line expressing human 5-hydroxytryptamine 1E receptor
[17] = target: 5-hydroxytryptamine receptor 2A (Homo sapiens, UniProt P28223); test: In vitro binding affinity by radioligand binding assay using cell line expressing human 5-hydroxytryptamine 2A receptor
[18] = target: 5-hydroxytryptamine receptor 7 (Homo sapiens, UniProt P34969); test: In vitro binding affinity by radioligand binding assay using cell line expressing human 5-hydroxytryptamine 7 receptor
Chain of 5-hydroxytryptamine receptor 7 (P34969 whole entry): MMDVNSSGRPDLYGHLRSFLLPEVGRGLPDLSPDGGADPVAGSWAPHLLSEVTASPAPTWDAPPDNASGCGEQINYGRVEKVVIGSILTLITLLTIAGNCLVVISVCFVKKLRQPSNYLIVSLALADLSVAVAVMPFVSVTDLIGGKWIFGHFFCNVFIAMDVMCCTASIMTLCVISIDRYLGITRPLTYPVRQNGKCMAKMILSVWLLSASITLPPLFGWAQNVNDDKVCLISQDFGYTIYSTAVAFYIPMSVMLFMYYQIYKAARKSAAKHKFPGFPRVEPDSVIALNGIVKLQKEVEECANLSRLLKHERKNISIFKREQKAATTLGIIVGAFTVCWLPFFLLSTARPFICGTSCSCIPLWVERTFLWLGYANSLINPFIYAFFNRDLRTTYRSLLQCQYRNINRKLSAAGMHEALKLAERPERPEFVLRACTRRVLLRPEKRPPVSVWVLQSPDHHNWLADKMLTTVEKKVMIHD

Chain of 5-hydroxytryptamine receptor 1B (P28222 whole entry): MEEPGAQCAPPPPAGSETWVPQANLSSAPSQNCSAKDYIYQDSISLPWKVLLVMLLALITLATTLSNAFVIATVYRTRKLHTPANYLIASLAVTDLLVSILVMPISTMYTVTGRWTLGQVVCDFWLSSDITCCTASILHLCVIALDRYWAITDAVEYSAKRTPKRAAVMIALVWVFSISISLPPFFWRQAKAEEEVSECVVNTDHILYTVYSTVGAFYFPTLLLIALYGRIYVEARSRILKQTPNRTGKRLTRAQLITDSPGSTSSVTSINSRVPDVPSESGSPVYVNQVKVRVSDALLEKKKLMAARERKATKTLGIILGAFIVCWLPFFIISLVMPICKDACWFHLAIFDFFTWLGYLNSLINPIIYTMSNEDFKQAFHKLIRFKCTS
Chain of 5-hydroxytryptamine receptor 1D (P28221 whole entry): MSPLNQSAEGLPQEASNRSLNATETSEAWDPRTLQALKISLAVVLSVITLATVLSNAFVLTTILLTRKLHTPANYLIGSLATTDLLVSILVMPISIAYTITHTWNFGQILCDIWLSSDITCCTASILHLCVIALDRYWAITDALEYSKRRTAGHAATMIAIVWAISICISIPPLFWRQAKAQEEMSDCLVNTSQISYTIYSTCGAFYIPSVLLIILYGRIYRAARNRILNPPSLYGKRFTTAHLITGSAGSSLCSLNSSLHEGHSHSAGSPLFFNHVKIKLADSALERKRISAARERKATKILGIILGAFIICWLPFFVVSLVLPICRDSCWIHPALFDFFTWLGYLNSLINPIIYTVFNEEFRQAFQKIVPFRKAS
Chain of 5-hydroxytryptamine receptor 2A (P28223 whole entry): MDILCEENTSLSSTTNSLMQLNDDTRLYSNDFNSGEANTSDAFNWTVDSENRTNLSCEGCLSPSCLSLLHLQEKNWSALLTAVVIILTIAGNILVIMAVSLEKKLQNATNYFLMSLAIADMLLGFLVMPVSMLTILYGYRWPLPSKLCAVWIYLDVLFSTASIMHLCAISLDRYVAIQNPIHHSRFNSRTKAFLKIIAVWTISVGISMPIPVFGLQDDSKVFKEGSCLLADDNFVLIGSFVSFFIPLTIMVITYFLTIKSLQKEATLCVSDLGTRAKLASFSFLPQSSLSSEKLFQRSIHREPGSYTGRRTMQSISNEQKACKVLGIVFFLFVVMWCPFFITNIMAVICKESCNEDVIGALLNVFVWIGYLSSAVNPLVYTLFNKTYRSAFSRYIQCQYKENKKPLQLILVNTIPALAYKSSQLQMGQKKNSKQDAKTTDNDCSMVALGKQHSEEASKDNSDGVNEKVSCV
Chain of 5-hydroxytryptamine receptor 4 (Q13639 whole entry): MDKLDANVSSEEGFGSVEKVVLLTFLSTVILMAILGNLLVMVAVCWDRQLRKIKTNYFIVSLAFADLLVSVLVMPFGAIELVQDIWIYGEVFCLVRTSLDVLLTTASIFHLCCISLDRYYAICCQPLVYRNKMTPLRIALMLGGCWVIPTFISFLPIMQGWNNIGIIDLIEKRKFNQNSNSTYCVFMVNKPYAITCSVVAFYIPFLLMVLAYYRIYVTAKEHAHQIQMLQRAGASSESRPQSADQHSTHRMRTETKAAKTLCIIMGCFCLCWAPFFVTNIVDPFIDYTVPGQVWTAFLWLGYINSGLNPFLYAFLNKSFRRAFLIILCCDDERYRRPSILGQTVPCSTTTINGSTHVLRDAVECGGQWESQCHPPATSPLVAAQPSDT
Chain of 5-hydroxytryptamine receptor 1E (P28566 whole entry): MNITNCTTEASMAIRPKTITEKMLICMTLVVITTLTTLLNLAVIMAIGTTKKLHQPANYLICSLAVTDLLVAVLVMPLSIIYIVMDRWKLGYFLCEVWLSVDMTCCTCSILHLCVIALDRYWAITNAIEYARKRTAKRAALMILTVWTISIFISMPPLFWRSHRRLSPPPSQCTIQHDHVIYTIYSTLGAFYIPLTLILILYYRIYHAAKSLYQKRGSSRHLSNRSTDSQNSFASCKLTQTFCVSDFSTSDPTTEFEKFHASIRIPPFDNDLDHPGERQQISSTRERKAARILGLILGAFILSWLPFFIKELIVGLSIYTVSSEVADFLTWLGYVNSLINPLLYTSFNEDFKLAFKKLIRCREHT
Chain of 5-hydroxytryptamine receptor 2B (P41595 whole entry): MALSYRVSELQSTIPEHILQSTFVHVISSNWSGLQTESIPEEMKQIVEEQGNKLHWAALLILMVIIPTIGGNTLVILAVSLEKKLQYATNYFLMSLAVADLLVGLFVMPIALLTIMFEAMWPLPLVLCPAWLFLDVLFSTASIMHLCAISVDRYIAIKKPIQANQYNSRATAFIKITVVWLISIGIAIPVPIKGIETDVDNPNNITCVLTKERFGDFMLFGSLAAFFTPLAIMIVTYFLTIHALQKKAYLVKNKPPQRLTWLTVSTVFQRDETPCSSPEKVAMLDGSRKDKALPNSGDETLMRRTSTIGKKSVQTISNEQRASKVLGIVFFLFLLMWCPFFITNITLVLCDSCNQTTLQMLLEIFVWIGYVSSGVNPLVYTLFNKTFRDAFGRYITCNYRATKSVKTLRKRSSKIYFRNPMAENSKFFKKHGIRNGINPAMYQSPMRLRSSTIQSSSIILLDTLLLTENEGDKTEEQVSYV
Chain of 5-hydroxytryptamine receptor 6 (P50406 whole entry): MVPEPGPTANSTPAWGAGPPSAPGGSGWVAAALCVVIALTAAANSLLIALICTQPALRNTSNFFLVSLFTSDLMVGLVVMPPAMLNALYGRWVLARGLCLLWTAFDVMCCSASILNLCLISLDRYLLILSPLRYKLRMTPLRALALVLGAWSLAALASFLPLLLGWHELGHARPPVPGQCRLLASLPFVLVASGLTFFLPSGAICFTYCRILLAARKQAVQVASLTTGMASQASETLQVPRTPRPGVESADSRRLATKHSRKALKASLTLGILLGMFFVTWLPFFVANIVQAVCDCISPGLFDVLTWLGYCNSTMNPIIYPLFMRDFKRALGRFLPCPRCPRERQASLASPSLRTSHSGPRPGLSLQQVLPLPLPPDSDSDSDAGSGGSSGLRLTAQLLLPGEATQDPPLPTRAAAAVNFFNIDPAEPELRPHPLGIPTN

| Ki [1] [nM] | Emax [2] [%] | Ki [3] [nM] | Ki [7] [nM] | Ki [8] [nM] | EC50 [9] [nM] | EC50 [11] [nM] | Ki [12] [nM] | Ki [13] [nM] | Ki [14] [nM] | Ki [15] [nM] | Ki [16] [nM] | Ki [17] [nM] | Ki [18] [nM] | Compound | Response (Oryctolagus cuniculus [4]) [%] | Concentration of max response (Oryctolagus cuniculus [5]) [µM] | Efficacy (Cavia porcellus [6]) | Efficacy (Cavia porcellus [10]) |
| --- | --- | --- | --- | --- | --- | --- | --- | --- | --- | --- | --- | --- | --- | --- | --- | --- | --- | --- |
| 250 | 98 | 270 | 620 | 5 | 36 | – | – | – | – | – | – | – | – | CC(=O)Nc1ccc2[nH]cc(C3CCN(C)CC3)c2n1 | 5.7 | 30 | 1 | 1.1 |
| 730 | 88 | 720 | 1000 | 5.5 | – | 32 | 310 | 1120 | 2400 | > 10000 | 770 | 3400 | – | CCC(=O)Nc1ccc2[nH]cc(C3CCN(C)CC3)c2n1 | 3 | – | 1.2 | 1 |
| 730 | – | 1200 | 56 | 7.6 | – | – | 1900 | > 10000 | 4000 | > 10000 | 660 | 4800 | > 5000 | CN1CCC(c2c[nH]c3ccc(NC(=O)c4ccc(F)cc4)nc23)CC1 | 16 | – | – | – |
| 1000 | – | 820 | 72 | 7.3 | – | – | – | – | – | – | – | – | – | CN1CCC(c2c[nH]c3ccc(NC(=O)c4ccccc4)nc23)CC1 | 0 | – | 1.1 | 1.6 |
| 810 | 84 | 1000 | 400 | 7.4 | – | 9.4 | – | – | – | – | – | – | – | CN1CCC(c2c[nH]c3ccc(NC(=O)c4ccsc4)nc23)CC1 | 0 | – | 1 | 1.6 |
| 380 | – | 310 | 31 | 7.2 | – | – | – | – | – | – | – | – | – | CN1CCC(c2c[nH]c3ccc(NC(=O)c4ccc(C#N)cc4)nc23)CC1 | 1.1 | 30 | 1.5 | – |
